Test results taken from ChEMBL document CHEMBL1136139, “The design, synthesis and evaluation of novel HIV-1 protease inhibitors with high potency against PI-resistant viral strains” (Bioorg Med Chem Lett, 2003).

Assays:
MT4 [1] = assay: Ability to inhibit spread of viral infection in MT-4 human T-lymphoidcell infected by PI-resistant HIV-1 (strain K-60C); assay type: functional; conditions: read-out: CIC95
How it was run: (§1)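 MT4 human T-lymphoid cells infected with HIV-1, either wild-type NL4-3 or engineered PI-resistant constructs (4X, K-60C, V-18C, Q-60C) carrying varied patterns of multiple PI resistance mutations; spread of infection in culture followed. Value is CIC95, the compound concentration inhibiting at least 95% of infectious viral spread relative to untreated virus control culture.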

[2] = molecular target: Human immunodeficiency virus type 1 protease (Human immunodeficiency virus 1, UniProt Q72874); assay: Inhibitory activity against HIV-1 Protease
MT4 [3] = assay: Ability to inhibit spread of viral infection in MT-4 human T-lymphoidcell infected by wild-type HIV-1(strain NL4-3); assay type: functional; conditions: read-out: CIC95; how it was run: as §1
MT4 [4] = assay: Ability to inhibit spread of viral infection in MT-4 human T-lymphoidcell infected by PI-resistant HIV-1 (strain Q-60C); assay type: functional; conditions: read-out: CIC95; how it was run: as §1
MT4 [5] = assay: Ability to inhibit spread of viral infection in MT-4 human T-lymphoidcell infected by PI-resistant HIV-1 (strain V-18C); assay type: functional; conditions: read-out: CIC95; how it was run: as §1
MT4 [6] = assay: Ability to inhibit spread of viral infection in MT-4 human T-lymphoidcell infected by PI-resistant HIV-1 (strain 4X Virus); assay type: functional; conditions: read-out: CIC95; how it was run: as §1
Cytochrome P450 2D6 = Cytochrome P450 2D6 (Homo sapiens, UniProt P10635); assay: Inhibition of human liver microsome Cytochrome P450 2D6; assay type: ADME, microsomes
Cytochrome P450 3A4 = Cytochrome P450 3A4 (Homo sapiens, UniProt P08684); assay: Inhibition of human liver microsome Cytochrome P450 3A4
[7] = In vitro intrinsic clearance in human liver microsome; assay type: ADME; conditions: liver microsomes
How it was run: (§2)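 The compound was incubated with liver microsomes from rat, dog, rhesus and human. Metabolic stability was expressed as intrinsic clearance scaled to mL/min/kg.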

Cytochrome P450 2C9 = Cytochrome P450 2C9 (Homo sapiens, UniProt P11712); assay: Inhibition of human liver microsome Cytochrome P450 2C9; assay type: ADME, microsomes
[8] = Half life period was determine after peroral administration at 10 mpk in Rhesus; assay type: ADME, organism-based, Macaca mulatta; conditions: rhesus monkey, in vivo, po, 10 mg/kg
How it was run: (§3)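 Rhesus monkeys were given 10 mg/kg orally and 2 mg/kg intravenously. Cmax, half-life, AUC, plasma clearance (mL/min/kg) and bioavailability (%) were taken from plasma concentration profiles.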

[9] = Plasma clearance after peroral administration at 10 mpk in dog; assay type: ADME, organism-based, Canis lupus familiaris; conditions: po, 10 mg/kg, read-out: Clp
How it was run: (§4)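 Dogs dosed both intravenously (2 mg/kg) and orally (10 mg/kg). Cmax, half-life, plasma clearance (mL/min/kg) and oral bioavailability (%) were derived from plasma drug levels. The study was IACUC-approved.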

[10] = Oral bioavailability in dog (dose 10 mg/kg); assay type: ADME, organism-based, Canis lupus familiaris; conditions: in vivo; how it was run: as §4
[11] = Cmax was determine after peroral administration at 20 mpk in Rat; assay type: ADME, organism-based; set-up: dose 20 mpk, route oral; conditions: in vivo, po, 20 mg/kg
How it was run: (§5)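 Rats were dosed orally across 10–160 mg/kg (10, 20, 50, 160). The 10 mg/kg oral arm was paired with 5 mg/kg intravenous dosing. Cmax, AUC, half-life, plasma clearance (mL/min/kg) and bioavailability (%) were determined at each oral dose.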

[12] = Oral bioavailability after peroral administration at 50 mpk in Rat; assay type: ADME, organism-based; conditions: in vivo, 50 mg/kg; how it was run: as §5
[13] = Half life period was determine after peroral administration at 10 mpk in Rat; assay type: ADME, organism-based; conditions: in vivo, po, 10 mg/kg; how it was run: as §5
Rhesus monkey [14] = assay: Plasma clearance after peroral administration at 10 mpk in Rhesus; assay type: ADME, organism-based, Macaca mulatta; conditions: in vivo, po, 10 mg/kg; how it was run: as §3
[15] = Area under curve was determine after peroral administration at 20 mpk in Rat; assay type: ADME, organism-based; conditions: in vivo, po, 20 mg/kg; how it was run: as §5
[16] = Half life period was determine after peroral administration at 10 mpk in dog; assay type: ADME, organism-based, Canis lupus familiaris; conditions: in vivo, po, 10 mg/kg; how it was run: as §4
[17] = Oral bioavailability after peroral administration at 10 mpk in Rat; assay type: ADME, organism-based; conditions: in vivo, 10 mg/kg; how it was run: as §5
[18] = Intrinsic clearance in Rhesus liver microsome; assay type: ADME, Macaca mulatta; conditions: rhesus monkey, liver microsomes; how it was run: as §2
[19] = Intrinsic clearance in dog liver microsome; assay type: ADME, Canis lupus familiaris; conditions: liver microsomes; how it was run: as §2
[20] = Cmax was determine after peroral administration at 160 mpk in Rat; assay type: ADME, organism-based; set-up: dose 160 mpk, route oral; conditions: in vivo, po, 160 mg/kg; how it was run: as §5
[21] = Cmax was determine after peroral administration at 10 mpk in dog; assay type: ADME, organism-based, Canis lupus familiaris; set-up: dose 10 mpk, route oral; conditions: in vivo, po, 10 mg/kg; how it was run: as §4
[22] = Oral bioavailability in Rhesus monkey (dose 10 mg/kg p.o.); assay type: ADME, organism-based, Macaca mulatta; conditions: in vivo; how it was run: as §3
[23] = Cmax was determine after peroral administration at 10 mpk in Rhesus; assay type: ADME, organism-based, Macaca mulatta; set-up: dose 10 mpk, route oral; conditions: rhesus monkey, in vivo, po, 10 mg/kg; how it was run: as §3
[24] = Area under curve was determine after peroral administration at 50 mpk in Rat; assay type: ADME, organism-based; conditions: in vivo, po, 50 mg/kg; how it was run: as §5
[25] = Intrinsic clearance in rat liver microsome; assay type: ADME; conditions: liver microsomes; how it was run: as §2
[26] = Cmax was determine after peroral administration at 50 mpk in Rat; assay type: ADME, organism-based; set-up: dose 50 mpk, route oral; conditions: in vivo, po, 50 mg/kg; how it was run: as §5
[27] = Area under curve was determine after peroral administration at 160 mpk in Rat; assay type: ADME, organism-based; conditions: in vivo, po, 160 mg/kg; how it was run: as §5
[28] = Cmax was determine after peroral administration at 10 mpk in Rat; assay type: ADME, organism-based; set-up: dose 10 mpk, route oral; conditions: in vivo, po, 10 mg/kg; how it was run: as §5
[29] = Oral bioavailability after peroral administration at 20 mpk in Rat; assay type: ADME, organism-based; conditions: in vivo, 20 mg/kg; how it was run: as §5
Rhesus monkey [30] = assay: Area under curve was determine after peroral administration at 10 mpk in Rhesus; assay type: ADME, organism-based, Macaca mulatta; conditions: in vivo, po, 10 mg/kg; how it was run: as §3
Rattus norvegicus [31] = assay: Area under curve was determine after peroral administration at 10 mpk in Rat; assay type: ADME, organism-based; conditions: in vivo, po, 10 mg/kg; how it was run: as §5
[32] = Oral bioavailability after peroral administration at 160 mpk in Rat; assay type: ADME, organism-based; conditions: in vivo, 160 mg/kg; how it was run: as §5
Rattus norvegicus [33] = assay: Plasma clearance after peroral administration at 10 mpk in Rat; assay type: ADME, organism-based; conditions: in vivo, po, 10 mg/kg; how it was run: as §5

Cytochrome P450 3A4, sequence (P08684 whole entry): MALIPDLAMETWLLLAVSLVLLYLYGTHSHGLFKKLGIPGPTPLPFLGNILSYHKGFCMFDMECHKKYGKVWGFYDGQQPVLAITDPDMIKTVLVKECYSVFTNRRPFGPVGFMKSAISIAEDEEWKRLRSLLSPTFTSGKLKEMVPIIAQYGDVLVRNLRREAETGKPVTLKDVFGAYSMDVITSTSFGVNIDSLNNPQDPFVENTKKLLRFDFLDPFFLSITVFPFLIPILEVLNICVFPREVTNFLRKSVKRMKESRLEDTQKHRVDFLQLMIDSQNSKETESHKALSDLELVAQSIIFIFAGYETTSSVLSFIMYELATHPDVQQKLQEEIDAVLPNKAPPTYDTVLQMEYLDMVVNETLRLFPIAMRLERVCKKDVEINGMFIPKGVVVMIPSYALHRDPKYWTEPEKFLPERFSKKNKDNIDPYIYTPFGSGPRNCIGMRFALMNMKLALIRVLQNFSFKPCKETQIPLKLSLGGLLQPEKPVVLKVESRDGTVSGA
Cytochrome P450 2D6, sequence (P10635 whole entry): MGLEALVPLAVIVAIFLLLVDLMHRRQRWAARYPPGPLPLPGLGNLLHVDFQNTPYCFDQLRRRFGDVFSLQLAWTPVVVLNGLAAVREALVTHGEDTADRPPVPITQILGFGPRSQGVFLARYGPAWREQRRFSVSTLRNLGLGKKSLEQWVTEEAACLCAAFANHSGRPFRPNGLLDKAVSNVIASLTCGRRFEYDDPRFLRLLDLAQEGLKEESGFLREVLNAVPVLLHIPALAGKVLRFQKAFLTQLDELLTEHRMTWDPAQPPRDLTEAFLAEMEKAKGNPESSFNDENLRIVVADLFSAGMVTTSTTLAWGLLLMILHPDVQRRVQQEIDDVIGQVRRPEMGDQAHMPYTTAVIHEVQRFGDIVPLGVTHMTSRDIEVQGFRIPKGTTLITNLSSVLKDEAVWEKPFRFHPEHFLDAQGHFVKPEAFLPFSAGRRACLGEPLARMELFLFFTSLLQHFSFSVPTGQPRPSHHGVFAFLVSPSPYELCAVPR
Cytochrome P450 2C9, sequence (P11712 whole entry): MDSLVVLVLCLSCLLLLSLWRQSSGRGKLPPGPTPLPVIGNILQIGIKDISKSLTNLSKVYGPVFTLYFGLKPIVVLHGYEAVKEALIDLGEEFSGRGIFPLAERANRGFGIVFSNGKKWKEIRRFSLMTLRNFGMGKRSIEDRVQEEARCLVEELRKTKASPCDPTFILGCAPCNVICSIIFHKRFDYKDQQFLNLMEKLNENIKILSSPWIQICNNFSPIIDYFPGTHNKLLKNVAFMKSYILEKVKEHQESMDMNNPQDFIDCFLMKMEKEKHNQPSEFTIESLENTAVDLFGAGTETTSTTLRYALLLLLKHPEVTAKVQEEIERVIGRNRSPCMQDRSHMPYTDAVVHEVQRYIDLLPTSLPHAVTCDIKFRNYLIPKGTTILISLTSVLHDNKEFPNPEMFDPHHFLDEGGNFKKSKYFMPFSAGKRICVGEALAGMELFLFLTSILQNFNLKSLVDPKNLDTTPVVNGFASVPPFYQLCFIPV

O=C(N[C@H]1c2ccccc2OC[C@H]1O)[C@H](Cc1ccccc1)C[C@H](O)CN1CCN(Cc2ncc(-c3ccncc3)o2)C[C@H]1C(=O)NCC(F)(F)F
IC95 (MT4 [1]): 125 nM | IC50 [2]: 0.1 nM | IC95 (MT4 [3]): 23 nM | IC95 (MT4 [4]): 250 nM | IC95 (MT4 [5]): 125 nM | IC95 (MT4 [6]): 62 nM

CC(C)(c1ncc(-c2ccccn2)o1)N1CCN(C[C@@H](O)C[C@@H](Cc2ccccc2)C(=O)N[C@H]2c3ccccc3OC[C@H]2O)[C@H](C(=O)NCC(F)(F)F)C1
IC95 (MT4 [1]): 31 nM | IC50 [2]: 0.04 nM | IC50 (Cytochrome P450 2D6): 22200 nM | IC50 (Cytochrome P450 3A4): 5000 nM | CLint scaled [7]: 500 mL/min/kg | IC95 (MT4 [3]): ≤ 8 nM | IC95 (MT4 [4]): 15 nM | IC95 (MT4 [5]): 62 nM | IC50 (Cytochrome P450 2C9): 28000 nM

O=C(N[C@H]1c2ccccc2OC[C@H]1O)[C@H](Cc1ccccc1)C[C@H](O)CN1CCN(Cc2ccc(-c3ccccn3)o2)C[C@H]1C(=O)NCC(F)(F)F
IC95 (MT4 [1]): 31 nM | IC50 [2]: 0.05 nM | IC95 (MT4 [3]): ≤ 8 nM | IC95 (MT4 [4]): 15 nM | IC95 (MT4 [5]): 15 nM

CC(C)(C)NC(=O)[C@@H]1CN(Cc2cccnc2)CCN1C[C@@H](O)C[C@@H](Cc1ccccc1)C(=O)N[C@H]1c2ccccc2C[C@H]1O
IC95 (MT4 [1]): > 1000 nM | IC95 (MT4 [3]): 50 nM | IC95 (MT4 [4]): > 1000 nM | IC95 (MT4 [5]): > 1000 nM | IC95 (MT4 [6]): 400 nM

COc1cncc(-c2cnc(C(C)(C)N3CCN(C[C@@H](O)C[C@@H](Cc4ccccc4)C(=O)N[C@H]4c5ccccc5OC[C@H]4O)[C@H](C(=O)NCC(F)(F)F)C3)o2)c1
half-life [8]: 1.22 h | IC95 (MT4 [1]): 15 nM | CL/F [9]: 18 mL/min/kg | bioavailability [10]: 30% | Cmax [11]: 370 nM | bioavailability [12]: 40.5% | IC50 [2]: 0.02 nM | half-life [13]: 0.433 h | IC50 (Cytochrome P450 2D6): 8700 nM | IC50 (Cytochrome P450 3A4): 40 nM | Clp (Rhesus monkey [14]): 33 mL/min/kg | CLint scaled [7]: 13 mL/min/kg | AUC [15]: 0.38 µM·h | half-life [16]: 1.02 h | IC95 (MT4 [3]): ≤ 8 nM | bioavailability [17]: 1.5% | CLint [18]: 120 mL/min/kg | CLint [19]: 67 mL/min/kg | Cmax [20]: 6880 nM | Cmax [21]: 4300 nM | bioavailability [22]: 2.2% | IC95 (MT4 [4]): 31 nM | Cmax [23]: 100 nM | AUC [24]: 4.02 µM·h | CLint [25]: 87 mL/min/kg | IC95 (MT4 [5]): 15 nM | Cmax [26]: 3060 nM | AUC [27]: 15.7 µM·h | Cmax [28]: 40 nM | bioavailability [29]: 9.2% | AUC (Rhesus monkey [30]): 0.12 µM·h | AUC (Rattus norvegicus [31]): 0.03 µM·h | bioavailability [32]: 47.2% | IC50 (Cytochrome P450 2C9): 30000 nM | Clp (Rattus norvegicus [33]): 104 mL/min/kg
